Hits are enriched below; roughly 2.2% of the tested compounds scored in any of these assays.
Exocytosis inh – LAMP-1 surface exposure blockers, TALL-104 cells – cell-based, flow cytometry, MLPCN library, primary screen | inhibition, % at 10 µM | AID 651702, 2012 | 0.66% of 360,000 active | TALL-104 LAMP-1 surface exposure; cells stimulated with thapsigargin and PMA;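 active means inhibition above about 55%, limit read from the data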
ABHD5-PLIN5 inh – ABHD5-PLIN5 interaction inhibitors, primary screen, cell lysate, split luciferase complementation, luminescence; Perilipin-5 (Homo sapiens) + 1-acylglycerol-3-phosphate O-acyltransferase ABHD5 (Homo …; Split G. princeps luciferase complementation, 4 h; inhibition, % at 4 µM; 0.78% of 360,000 active; AID 602281, 2012;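 active means inhibition above the mean inhibition across every tested compound plus 3 SD, cut at about 22% in these data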;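 further: 0% = DMSO only wells and the 100% control is not disclosed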
Target sequence (Q00G26 whole entry, looked up): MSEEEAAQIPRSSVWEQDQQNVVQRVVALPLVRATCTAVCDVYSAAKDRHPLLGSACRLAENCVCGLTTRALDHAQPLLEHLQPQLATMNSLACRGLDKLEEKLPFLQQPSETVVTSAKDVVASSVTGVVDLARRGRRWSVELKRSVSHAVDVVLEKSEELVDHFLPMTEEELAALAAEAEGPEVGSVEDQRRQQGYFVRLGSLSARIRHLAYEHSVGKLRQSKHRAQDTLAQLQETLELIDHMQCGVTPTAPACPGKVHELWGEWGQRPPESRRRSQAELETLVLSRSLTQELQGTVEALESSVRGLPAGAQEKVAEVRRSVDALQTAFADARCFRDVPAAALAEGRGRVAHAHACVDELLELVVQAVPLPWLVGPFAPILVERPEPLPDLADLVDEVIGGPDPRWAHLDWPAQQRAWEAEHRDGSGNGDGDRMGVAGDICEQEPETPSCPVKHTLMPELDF
Target sequence (Q8WTS1 whole entry, looked up): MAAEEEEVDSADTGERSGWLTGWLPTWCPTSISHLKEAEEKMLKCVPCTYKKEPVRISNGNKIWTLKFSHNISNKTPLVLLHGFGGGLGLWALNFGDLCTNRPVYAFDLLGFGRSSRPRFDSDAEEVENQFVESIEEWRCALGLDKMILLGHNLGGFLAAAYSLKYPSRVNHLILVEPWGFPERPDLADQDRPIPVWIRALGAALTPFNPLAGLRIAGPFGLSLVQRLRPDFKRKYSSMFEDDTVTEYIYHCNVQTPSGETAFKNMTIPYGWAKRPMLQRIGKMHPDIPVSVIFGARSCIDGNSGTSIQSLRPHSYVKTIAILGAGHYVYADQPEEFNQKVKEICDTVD
HKDC1 inhibitor – HKDC1 hexokinase inhibitors, primary screen, biochemical, fluorescence, uHTS; 0.16% of 340,000 active; AID 493160, 2011; recombinant HKDC1, G6PDH/diaphorase resazurin coupled fluorescence; inhibition, % at 20 µM; Q2TB90;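 active means inhibition above about 35% when tested at 20 µM, limit read from the data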;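 further: plate controls were DMSO wells with enzyme for no effect and DMSO wells lacking enzyme for full effect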
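Assay system – recombinant HKDC1 (HK5) hexokinase enzyme, produced in-house · Input – HKDC1 at 5 µg/mL · Reagent – glucose plus 1 mM ATP as hexokinase substrates · Timing – 90 min reaction incubation at room temperature, dark · Measured by – G6PDH/diaphorase-coupled fluorescence, 1 mM NADP, 100 µM resazurin, 525/613 nm · Benchmarks – DMSO-enzyme wells negative, buffer-substituted wells positive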
PfG6PD inh – PfG6PD enzyme inhibitors, primary screen, biochemical, fluorescence intensity, uHTS. AID 504690, 2011. 0.78% of 350,000 active. PfGluPho enzyme, NADPH resazurin-diaphorase fluorescence. inhibition, % at 20 µM. glucose-6-phosphate dehydrogenase-6-phosphogluconolactonase (Plasmodium falciparum 3D7);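 active means inhibition reaching at least a set limit at 20 µM in the primary screen, cut at about 59% in these data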;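 further: 0% = DMSO wells with substrate and 100% = DMSO wells lacking glucose-6-phosphate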
PfG6PD confirm – PfG6PD inhibitors, hit retest, confirmation, biochemical, fluorescence intensity, single concentration | AID 504753, 2011 | recombinant PfGluPho, NADPH-diaphorase-resazurin fluorescence | 34% of 2,400 active | shares compounds with PfG6PD inh | inhibition, % at 20 µM;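 active means inhibition of at least 50% at 20 µM in any single replicate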;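 further: 0% = DMSO with substrate and 100% = DMSO lacking glucose-6-phosphate substrate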
Diaph ctr 10uM – diaphorase inhibitors and chemical oxidizers, confirmation, counter-screen for P. falciparum G6PD inhibitor project, biochemical, fluorescence intensity, 10 µM NADPH. shares compounds with PfG6PD inh. diaphorase-coupled resazurin reduction, NADPH 10 uM. inhibition, % at 20 µM. 39% of 820 active;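 active means average inhibition reaching 50% or more with the compound at 20 µM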;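 further: resorufin red fluorescence formed as diaphorase reduces resazurin using NADPH; 0% = DMSO with enzyme and 100% = DMSO without enzyme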
Diaphorase 30uM – diaphorase inhibitors and chemical oxidizers, confirmation, counter-screen for P. falciparum G6PD inhibitor project, biochemical, fluorescence intensity, 30 µM NADPH; inhibition, % at 20 µM; shares compounds with PfG6PD inh; 29% of 820 active; Diaphorase/resazurin coupled assay, resorufin fluorescence;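 active means inhibition averaging 50% or more, tested at 20 µM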;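 further: 0% = DMSO with enzyme and 100% = DMSO wells lacking diaphorase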
ABHD5-PLIN5 conf – ABHD5-PLIN5 interaction inhibitors, confirmation, biochemical, luminescence. shares compounds with ABHD5-PLIN5 inh. inhibition, % at 4 µM. 67% of 2,200 active; in the data active means inhibition above about 23%;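 further: 0% = DMSO vehicle wells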
HNF4 split-luc – HNF4 dimerization inhibitors, counter-screen for ABHD5-PLIN5 interaction inhibitor project, biochemical, split-luciferase complementation, luminescence | shares compounds with ABHD5-PLIN5 inh | AID 651674, 2012 | inhibition, % at 4 µM | 77% of 2,200 active;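 active means mean inhibition across replicate wells exceeding the computed hit threshold, cut at about 13% in these data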;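 further: light from luciferase halves that rejoin when HNF4 fusion proteins dimerize; 0% = DMSO only wells and the 100% control is not given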
Exocytosis CP01 – inhibitors of lytic granule exocytosis, confirmation, TALL-104 cells, flow cytometry, Cherry Pick01. AID 651954, 2012. LAMP-1 externalization; stimulated with PMA plus thapsigargin. shares compounds with Exocytosis inh. inhibition, % at 10 µM. 11% of 1,500 active; in the data active means inhibition above about 60%;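 further: 0% = stimulated vehicle wells and 100% = unstimulated wells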
An asterisk follows results filed as active; . = no result given.

SMILES	Exocytosis inh	ABHD5-PLIN5 inh	HKDC1 inhibitor	PfG6PD inh	PfG6PD confirm	Diaph ctr 10uM	Diaphorase 30uM	Exocytosis CP01	others
Cc1ccc(-n2sc3ccccc3c2=O)cc1	74.2*	30.9*	14.6	114.8*	100.6*	-23.4	-22.9	33.0	ABHD5-PLIN5 conf=10.1;HNF4 split-luc=114.3*
COc1cc(Sc2ccc(C)cc2)c(OC)cc1N	93.7*	6.5	17.0	60.2*	56.3*	16.9	16.5	-12.2
CCOC(=O)Cc1csc(-n2sc3ccccc3c2=O)n1	78.4*	19.1	6.2	124.0*	81.1*	-14.4	4.3	36.0
COCCCn1c(=O)c2ccccc2n(CC(=O)N2CCCc3ccccc32)c1=O	-3.4	5.3	0.9	-11.0	.	.	.	.
Oc1c(I)cc(I)c2cccnc12	73.9*	2.5	-11.2	65.2*	5.0	.	.	-14.0
O=c1c2ccccc2sn1-c1ccc(Cl)cc1	79.2*	48.1*	.	125.5*	106.0*	-4.9	15.7	103.8*	ABHD5-PLIN5 conf=75.9*;HNF4 split-luc=117.5*
O=c1c2cc(F)ccc2sn1-c1ccccc1Cl	63.5*	-7.8	.	123.2*	109.8*	-33.0	1.6	103.2*
O=C(COc1coc(CN2CCCc3ccccc32)cc1=O)Nc1cccc([N+](=O)[O-])c1	1.7	2.4	0.9	-10.5	.	.	.	.
CN1CCc2cccc3c2[C@H]1Cc1ccc(O)c(O)c1-3	83.6*	-3.5	4.0	86.9*	88.9*	20.9	3.4	6.2
CC(C)(C)OC(=O)NCc1ccc(CNC(=O)c2nc[nH]c2C(=O)N2CCN(C(=O)OC(C)(C)C)CC2)cc1	-7.6	5.5	-5.3	18.0	.	.	.	.
O=C(COC(=O)c1ccccc1SCC(=O)NC1CCS(=O)(=O)C1)NC1CCS(=O)(=O)C1 (stereo not given)	6.3	1.3	-13.0	-12.6	.	.	.	.
O=[N+]([O-])c1ccc2nc(/C=C/c3ccc(Cl)cc3)[nH]c2c1	91.1*	-7.5	-2.7	62.2*	17.7	.	.	88.5*
O=C(Cn1sc2ccccc2c1=O)NC12CC3CC(CC(C3)C1)C2	103.9*	59.4*	0.1	124.7*	106.2*	-20.1	-21.8	99.6*
Cc1ccc(-n2sc3cc(F)ccc3c2=O)c(C)c1	41.6	66.0*	.	124.0*	104.4*	4.8	8.3	.	ABHD5-PLIN5 conf=62.9*;HNF4 split-luc=115.7*
Brc1ccccc1OCCNCc1ccccc1	-0.6	6.3	-11.2	10.1	.	.	.	.
Oc1ccc(Cl)cc1/C=C/c1ccc2cccc(O)c2n1	78.3*	0.2	-8.1	74.4*	-4.7	.	.	-9.2
Oc1ccccc1C1CC(c2cccs2)=NC(c2cccc(Br)c2)N1 (stereo not given)	69.2*	45.2*	2.2	9.3	.	.	.	-14.6	ABHD5-PLIN5 conf=23.1*;HNF4 split-luc=49.2*
CN(C)c1ccc2c(c1[N+](=O)[O-])Cc1ccccc1-2	-1.6	4.5	-1.9	11.5	.	.	.	.
N#Cc1ccccc1CSc1ccccn1	-7.7	-5.5	-6.9	-22.0	.	.	.	.
Cc1oc(=O)c(NC(=O)c2ccccc2)cc1C(N)=O	-2.3	2.8	-13.5	-2.4	.	.	.	.
Cc1ccc(NC(=S)N(CCN2CCCCC2)Cc2ccco2)cc1Cl	6.1	7.3	6.4	22.9	.	.	.	.
O=c1c2ccc(F)cc2sn1-c1ccccc1	71.2*	71.7*	.	127.8*	105.8*	-24.8	3.3	99.7*
COc1cc(CNC[C@H]2O[C@@H](n3ccc(N)nc3=O)[C@H](O)[C@@H]2O)ccc1OCc1cccc(Cl)c1	-2.3	4.8	.	8.6	.	.	.	.
OCC[C@@H]1C[C@@H](O)[C@H](O)[C@@]2(OCCc3ccccc32)O1	-5.3	-0.5	-1.1	-4.7	.	.	.	.
COc1ccc(-c2nn(C)c(=O)[nH]2)cc1	-0.3	2.4	-7.2	1.7	.	.	.	.
SMILES	Exocytosis inh	ABHD5-PLIN5 inh	HKDC1 inhibitor	PfG6PD inh	PfG6PD confirm	Diaph ctr 10uM	Diaphorase 30uM	Exocytosis CP01	others
Cc1ccc(-c2csc(N/N=C/c3ccco3)n2)cc1	-3.3	-6.7	1.4	42.0	.	.	.	.
COc1cccc(NC(=O)CN(C)C(=O)C2CCN(C(=O)c3ccccc3C)CC2)c1	4.9	-1.4	-2.6	9.1	.	.	.	.
COc1ccc(S(=O)(=O)N(C(=O)c2ccco2)c2cc3sc(=O)oc3c3ccccc23)cc1	82.8*	96.6*	26.1	52.2	.	.	.	-13.1	ABHD5-PLIN5 conf=-24.0;HNF4 split-luc=109.8*
FC(F)Oc1ccc(NC(=S)NCc2ccccc2)cc1	-8.5	1.1	-5.6	4.2	.	.	.	.
COc1cccc(C2SCC(=O)N2c2ccc(Cl)cc2)c1OC (stereo not given)	0.4	-1.6	-1.0	-3.9	.	.	.	.
Cc1cc(C)nc(NC(=NCCc2c[nH]c3ccccc23)NC(=O)Nc2ccccc2)n1	5.7	2.1	-4.7	17.5	.	.	.	.
Cc1ccccc1N1CCN(C2CCCN(C(=O)c3noc4c3CCCC4)C2)CC1 (stereo not given)	-5.5	-0.9	-5.0	-4.5	.	.	.	.
CCOC(=O)c1c(CSCc2ccccc2)oc2ccc(O)c(CN(C)C)c12	85.0*	15.1	0.3	59.3*	40.1	.	.	36.0
O=C(NS(=O)(=O)Oc1ccc(Cl)cc1)OC[C@@H]1CCCN2CCCC[C@H]12	7.5	-3.0	-3.3	-5.7	.	.	.	.
Cc1ccc2nc(-c3ccc(NC(=S)NC4CC(C)(C)NC(C)(C)C4)cc3)sc2c1	88.0*	18.9	-4.7	93.2*	111.2*	-16.2	-1.4	97.6*
CN1CCN(S(=O)(=O)c2ccc(NC(=O)c3ccc(F)cc3Cl)cc2)CC1	-0.3	10.1	-2.0	-21.9	.	.	.	.
CC1(OC(=O)CCc2ccccc2)C(=O)C=C2C=C(c3ccc(C#N)cc3)N(C(CO)CO)C=C2C1=O (stereo not given)	70.6*	1.7	22.4	64.7*	22.7	.	.	-4.9
COc1ccc(-c2nc(CN3CCN(c4cc(C)nc(C)c4)CC3)c(C)o2)c2ccccc12	58.0*	25.3*	-0.8	-0.9	.	.	.	36.2	ABHD5-PLIN5 conf=11.9;HNF4 split-luc=0.7
COc1ccc2nc3ccccc3nc2c1N	82.1*	37.9*	17.3	70.5*	13.6	.	.	-12.9	ABHD5-PLIN5 conf=-0.2;HNF4 split-luc=10.4
C(=C\c1ccco1)/c1ccc2ccccc2n1	59.2*	11.8	-0.7	66.2*	9.8	.	.	-4.6

High-throughput results: PubChem, several laboratories
